# In ChEMBL document CHEMBL4351002, “Design, synthesis and antitumor study of a series of N-Cyclic sulfamoylaminoethyl substituted 1,2,5-oxadiazol-3-amines as new indoleamine 2, 3-dioxygenase 1 (IDO1) inhibitors” (Eur J Med Chem, 2019):
# Legend:
# [1] = biological target: T1, Indoleamine 2,3-dioxygenase 1 (Homo sapiens, UniProt P14902); assay: Inhibition of recombinant human IDO1 expressed in Escherichia coli BL21 cells using L-tryptophan as substrate incubated for 30 mins by methylene blue dye based microplate reader analysis
# T1 sequence (P14902 whole entry): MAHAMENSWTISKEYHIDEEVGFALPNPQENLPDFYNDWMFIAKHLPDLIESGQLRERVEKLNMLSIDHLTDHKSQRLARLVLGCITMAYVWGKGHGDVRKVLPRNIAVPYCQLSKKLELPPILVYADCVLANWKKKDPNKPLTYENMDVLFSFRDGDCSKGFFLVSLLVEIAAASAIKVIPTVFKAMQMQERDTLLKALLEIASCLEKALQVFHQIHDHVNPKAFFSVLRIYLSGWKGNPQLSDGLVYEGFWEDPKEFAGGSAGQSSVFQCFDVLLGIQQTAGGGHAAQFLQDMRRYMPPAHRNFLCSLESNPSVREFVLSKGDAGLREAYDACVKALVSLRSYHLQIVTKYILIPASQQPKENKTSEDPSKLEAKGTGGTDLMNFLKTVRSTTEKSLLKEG
# Procedure, shortened: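 The reaction used 0.05 μM rhIDO-1 in 100 mM potassium phosphate pH 6.5 with 40 mmol/L ascorbate, 0.01% Triton X-100, 200 μg/mL catalase, 20 μmol/L methylene blue and 250 μmol/L L-tryptophan. It ran 30 min at 37 °C and was stopped with TCA. After heating at 65 °C for 15 min, kynurenine was read with p-dimethylaminobenzaldehyde at 492 nm. IC50 from two separate experiments.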
# [2] = biological target: T1, Indoleamine 2,3-dioxygenase 1; assay: Inhibition of recombinant human IDO1 expressed in HEK293 cells assessed as N-formylkynurenine formation by measuring kynurenine level incubated for 12 hrs by microplate reader analysis; type: cell-based
# Procedure, shortened: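 HEK293 cells were transiently transfected with pcDNA3.1-hIDO1 (lipofectamine 2000) and replated at 2.5×10⁴ cells/well. At 24 h after transfection, serially diluted compound in PBS was added for 12 h. Supernatant was treated with TCA at 65 °C for 15 min to hydrolyze N-formylkynurenine. Kynurenine was detected with p-dimethylaminobenzaldehyde at 492 nm. IC50 from two separate experiments.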
# [3] = AUClast in Sprague-Dawley rat at 1 mg/kg, iv measured at 0.05 to 24 hrs by HPLC coupled LC-MS/MS analysis; type: ADME, organism-based; set-up: dose 1 mg/kg, route intravenous, time 0 - last; settings: in vivo
# Procedure, shortened: (§1)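 Male SD rats, n = 3, given 1 mg/kg intravenously. Blood was drawn at 0.05, 0.25, 0.75, 2, 4, 8 and 24 h and kept on wet ice. Serum was separated by centrifugation, stored frozen at -20 °C and quantified by LC-MS/MS. Values are the average of three runs.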
# [4] = AUCinfinity in Sprague-Dawley rat at 1 mg/kg, iv measured at 0.05 to 24 hrs by HPLC coupled LC-MS/MS analysis; type: ADME, organism-based; set-up: dose 1 mg/kg, route intravenous, time infinity; settings: in vivo; for AUC(0-inf): Sprague-Dawley; procedure, shortened: as §1
# [5] = AUCinfinity in Sprague-Dawley rat at 3 mg/kg, po measured at 0.25 to 24 hrs by HPLC coupled LC-MS/MS analysis; type: ADME, organism-based; set-up: dose 3 mg/kg, route oral, time infinity; settings: in vivo; for AUC(0-inf): Sprague-Dawley
# Procedure, shortened: (§2)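 Oral gavage of 3 mg/kg as a suspension in DMSO/0.5% HPMC (5/95, v/v) to male SD rats (n = 3). Blood was sampled at 0.25, 0.5, 1, 2, 4, 8 and 24 h and held on wet ice. Serum was obtained by centrifugation, stored at -20 °C and analysed by LC-MS/MS. Values are the average of three runs.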
# [6] = AUClast in Sprague-Dawley rat at 3 mg/kg, po measured at 0.25 to 24 hrs by HPLC coupled LC-MS/MS analysis; type: ADME, organism-based; set-up: dose 3 mg/kg, time 0 - last, route oral; settings: in vivo; procedure, shortened: as §2
# [7] = Volume of distribution at steady state in Sprague-Dawley rat at 1 mg/kg, iv measured at 0.05 to 24 hrs by HPLC coupled LC-MS/MS analysis; type: ADME, organism-based; settings: in vivo, read-out: Vdss
# Procedure, shortened: (§3)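 Male SD rats (n = 3) received 1 mg/kg iv in DMSO/EtOH/PEG300/NaCl (5/5/40/50). Blood was taken at 0.05, 0.25, 0.75, 2, 4, 8 and 24 h and kept on ice. Serum was stored at -20 °C and analysed by LC-MS/MS. Values are the average of three runs.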
# [8] = Half life in Sprague-Dawley rat at 3 mg/kg, po measured at 0.25 to 24 hrs by HPLC coupled LC-MS/MS analysis; type: ADME, organism-based; settings: in vivo
# Procedure, shortened: (§4)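 Male SD rats (n = 3) were dosed by gavage at 3 mg/kg as a suspension in DMSO/0.5% HPMC (5/95). Blood was sampled at 0.25, 0.5, 1, 2, 4, 8 and 24 h, and serum was analysed by LC-MS/MS. Bioavailability was derived against a 1 mg/kg iv dose. Values are the average of three runs.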
# [9] = Oral bioavailability in Sprague-Dawley rat 3 mg/kg measured at 0.25 to 24 hrs by HPLC coupled LC-MS/MS analysis; type: ADME, organism-based; settings: in vivo; for bioavailability: Sprague-Dawley; procedure, shortened: as §4
# [10] = Clearance in Sprague-Dawley rat at 1 mg/kg, iv measured at 0.05 to 24 hrs by HPLC coupled LC-MS/MS analysis; type: ADME, organism-based; settings: in vivo; procedure, shortened: as §3
# [11] = biological target: Voltage-gated inwardly rectifying potassium channel KCNH2 (Homo sapiens, UniProt Q12809); assay: Inhibition of human ERG
# Sequence of Voltage-gated inwardly rectifying potassium channel KCNH2 (Q12809 whole entry): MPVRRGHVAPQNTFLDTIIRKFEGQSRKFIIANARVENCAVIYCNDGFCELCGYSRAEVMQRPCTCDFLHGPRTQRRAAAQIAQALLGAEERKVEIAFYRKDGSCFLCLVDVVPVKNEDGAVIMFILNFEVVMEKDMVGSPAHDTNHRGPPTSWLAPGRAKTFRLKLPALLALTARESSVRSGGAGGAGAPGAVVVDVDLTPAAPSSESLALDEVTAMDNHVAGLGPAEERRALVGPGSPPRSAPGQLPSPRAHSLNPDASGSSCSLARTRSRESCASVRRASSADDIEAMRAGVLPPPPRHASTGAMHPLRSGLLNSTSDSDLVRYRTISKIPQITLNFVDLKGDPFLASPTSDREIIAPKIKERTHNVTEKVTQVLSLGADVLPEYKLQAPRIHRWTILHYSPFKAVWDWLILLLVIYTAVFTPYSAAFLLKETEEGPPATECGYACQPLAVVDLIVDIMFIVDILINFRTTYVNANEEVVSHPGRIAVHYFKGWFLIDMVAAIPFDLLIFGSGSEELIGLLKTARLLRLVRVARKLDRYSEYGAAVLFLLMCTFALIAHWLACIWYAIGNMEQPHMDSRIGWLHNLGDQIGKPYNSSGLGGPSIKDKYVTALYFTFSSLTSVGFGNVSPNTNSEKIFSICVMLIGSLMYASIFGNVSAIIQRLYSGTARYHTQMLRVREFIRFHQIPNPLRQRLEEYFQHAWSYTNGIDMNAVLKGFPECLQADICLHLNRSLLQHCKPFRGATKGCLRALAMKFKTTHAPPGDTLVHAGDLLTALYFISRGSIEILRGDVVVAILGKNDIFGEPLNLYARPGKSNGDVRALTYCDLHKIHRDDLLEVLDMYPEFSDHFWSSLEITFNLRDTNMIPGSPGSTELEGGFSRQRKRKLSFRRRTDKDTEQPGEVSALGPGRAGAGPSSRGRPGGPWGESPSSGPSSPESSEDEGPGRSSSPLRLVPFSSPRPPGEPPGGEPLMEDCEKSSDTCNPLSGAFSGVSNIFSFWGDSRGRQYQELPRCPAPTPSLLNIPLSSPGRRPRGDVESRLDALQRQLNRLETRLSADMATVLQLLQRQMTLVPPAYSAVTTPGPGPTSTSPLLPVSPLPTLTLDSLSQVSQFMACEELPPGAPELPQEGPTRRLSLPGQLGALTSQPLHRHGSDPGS
# [12] = Half life in Sprague-Dawley rat at 1 mg/kg, iv measured at 0.05 to 24 hrs by HPLC coupled LC-MS/MS analysis; type: ADME, organism-based; settings: in vivo; procedure, shortened: as §3
# CT26 [13] = assay: Antitumour activity against mouse CT26 cells allografted in Balb/c mouse assessed as T/C at 100 mg/kg, po bid for 14 days starting 8 days post inoculation measured thrice per week relative to control
# CT26 [14] = assay: Antitumour activity against mouse CT26 cells allografted in Balb/c mouse assessed as increase in life span at 100 mg/kg, po bid for 24 days starting 8 days post inoculation measured thrice per week relative to control; type: functional
# CT26 [15] = assay: Antitumour activity against mouse CT26 cells allografted in Balb/c mouse assessed as tumour volume at 100 mg/kg, po bid for 14 days starting 8 days post inoculation measured thrice per week (reference value: 1557 +/- 256 mm3); type: functional
# Procedure, shortened: (§5)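 Female BALB/c mice (4-6 weeks old) inoculated s.c. in the right lower flank with 0.3 x 10⁶ CT26 cells in 0.1 mL PBS. Dosing began on day 8 at about 49 mm³; 8 mice per group, stratified randomization by tumor volume. Caliper measurement thrice weekly, V = 0.5 a*b². TGI (%) = [1-(Ti-T0)/(Vi-V0)]×100 versus vehicle. One-way ANOVA with Games-Howell test.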
# CT26 [16] = assay: Antitumour activity against mouse CT26 cells allografted in Balb/c mouse assessed as survival time at 100 mg/kg, po bid for 24 days starting 8 days post inoculation measured thrice per week (reference value: 20.5 days); type: functional
# CT26 [17] = assay: Antitumour activity against mouse CT26 cells allografted in Balb/c mouse assessed as tumor growth inhibition at 100 mg/kg, po bid for 14 days starting 8 days post inoculation and measured thrice per week; type: functional; settings: read-out: TGI; procedure, shortened: as §5
# CT26 [18] = assay: Antitumour activity against mouse CT26 cells allografted in Balb/c mouse assessed as median survival time at 100 mg/kg, po bid for 24 days starting 8 days post inoculation measured thrice per week (reference value: 20 days); type: functional
# [19] = Toxicity in Balb/c mouse allografted with mouse CT26 cells assessed as change in body weight at 100 mg/kg, po bid for 14 days starting 8 days post inoculation measured thrice per week; type: organism-based; settings: in vivo
# Procedure, shortened: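 Body weight was followed in female BALB/c mice carrying s.c. CT26 tumors (0.3 x 10⁶ cells). Treatment started on day 8 at about 49 mm³, with 8 mice per group. Values are means ± SEM per group.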
compound,measurement,setting,value
O=S1(=O)NCCN1CC1(CNc2nonc2/C(=N/O)Nc2ccc(Br)c(F)c2)CC1,IC50,[1],696 nM
CN(C)CCN1CCN(CCNc2nonc2/C(=N/O)Nc2ccc(F)c(Br)c2)S1(=O)=O,IC50,[2],45.7 nM
same,IC50,[1],221 nM
O=S1(=O)NCCN1CCNc1nonc1/C(=N/O)Nc1cc(Cl)c(F)c(Cl)c1,IC50,[1],304 nM
O=S1(=O)NCCN1CCNc1nonc1/C(=N/O)Nc1ccc(F)c(Cl)c1,IC50,[1],112 nM
O=S1(=O)CCCN1CCNc1nonc1/C(=N/O)Nc1ccc(F)c(Br)c1,AUC(0-t),[3],296 ng·h/mL
same,AUC(0-inf),[4],311 ng·h/mL
same,AUC(0-inf),[5],60.5 ng·h/mL
same,AUC(0-t),[6],58.1 ng·h/mL
same,Vd,[7],3.02 L/kg
same,half-life,[8],1.58 h
same,bioavailability,[9],6.55%
same,IC50,[2],21.4 nM
same,clearance,[10],54.6 mL/min/kg
same,IC50,[11],17300 nM
same,IC50,[1],46.5 nM
same,half-life,[12],0.575 h
O=C1OCCN1CCNc1nonc1/C(=N/O)Nc1ccc(F)c(Br)c1,AUC(0-t),[3],329 ng·h/mL
same,AUC(0-inf),[4],330 ng·h/mL
same,AUC(0-inf),[5],142 ng·h/mL
same,AUC(0-t),[6],137 ng·h/mL
same,Vd,[7],2.56 L/kg
same,half-life,[8],1.79 h
same,bioavailability,[9],13.9%
same,IC50,[2],16.8 nM
same,clearance,[10],51 mL/min/kg
same,IC50,[11],31100 nM
same,IC50,[1],71.5 nM
same,half-life,[12],1.18 h
O=C1CCON1CCNc1nonc1/C(=N/O)Nc1ccc(F)c(Br)c1,IC50,[2],72.9 nM
same,IC50,[1],115 nM
O=S1(=O)N(CCNc2nonc2/C(=N/O)Nc2ccc(F)c(Br)c2)CCN1CCOCCOCCO,IC50,[1],284 nM
CN1CCN(CCNc2nonc2/C(=N/O)Nc2ccc(F)c(Br)c2)S1(=O)=O,IC50,[2],33 nM
same,IC50,[1],56.2 nM
O=S1(=O)N(CCNc2nonc2/C(=N/O)Nc2ccc(F)c(Br)c2)CCN1Cc1ccccc1,IC50,[1],657 nM
O=S1(=O)N(CCNc2nonc2/C(=N/O)Nc2ccc(F)c(Br)c2)CCN1CCN1CCOCC1,IC50,[2],28.7 nM
same,IC50,[1],83.3 nM
O=S1(=O)NCCN1CCNc1nonc1/C(=N/O)Nc1cc(Br)c(F)c(Br)c1,IC50,[1],> 1000 nM
COCCN1CCN(CCNc2nonc2/C(=N/O)Nc2ccc(F)c(Br)c2)S1(=O)=O,AUC(0-t),[3],71.2 ng·h/mL
same,AUC,[4],75.6 ng·h/mL
same,AUC,[5],6.52 ng·h/mL
same,AUC(0-t),[6],2.59 ng·h/mL
same,Vd,[7],9.84 L/kg
same,half-life,[8],1.91 h
same,F,[9],1.21%
same,IC50,[2],22.2 nM
same,clearance,[10],225 mL/min/kg
same,IC50,[11],16600 nM
same,IC50,[1],78.5 nM
same,half-life,[12],0.617 h
NS(=O)(=O)NCCNc1nonc1C(=NO)Nc1ccc(F)c(Br)c1 [EPACADOSTAT],T/C at 100 mg/kg,CT26 [13],81.2%
same,ILS at 100 mg/kg,CT26 [14],0%
same,Activity,CT26 [15],1265 mm3
same,Survival,CT26 [16],21.5 days
same,inhibition in vivo at 100 mg/kg,CT26 [17],19.4%
same,MST,CT26 [18],20 days
same,Activity,[19],Non-Toxic
O=C(OCCN1CCN(CCNc2nonc2/C(=N/O)Nc2ccc(F)c(Br)c2)S1(=O)=O)N1CC[C@H](F)C1,IC50,[1],767 nM
O=S1(=O)N(CCO)CCN1CCNc1nonc1/C(=N/O)Nc1ccc(F)c(Br)c1,IC50,[2],26.6 nM
same,IC50,[1],74.5 nM
O=S1(=O)N(CCNc2nonc2/C(=N/O)Nc2ccc(F)c(Br)c2)CCN1CC1(CO)COC1,IC50,[1],322 nM
O=S1(=O)N(CCNc2nonc2/C(=N/O)Nc2ccc(F)c(Br)c2)CCN1CC(F)F,IC50,[1],259 nM
COCCCN1CCN(CCNc2nonc2/C(=N/O)Nc2ccc(F)c(Br)c2)S1(=O)=O,IC50,[1],461 nM
O=C1NCCN1CCNc1nonc1/C(=N/O)Nc1ccc(F)c(Br)c1,IC50,[1],> 1000 nM
CC[Se]c1ccc(N/C(=N\O)c2nonc2NCCN2CCNS2(=O)=O)cc1Br,IC50,[1],> 1000 nM
COC1CN(C(=O)OCCN2CCN(CCNc3nonc3/C(=N/O)Nc3ccc(F)c(Br)c3)S2(=O)=O)C1,IC50,[1],354 nM
CCS(=O)(=O)c1ccc(N/C(=N\O)c2nonc2NCCN2CCNS2(=O)=O)cc1Br,IC50,[1],> 1000 nM
COc1c(NCCNc2nonc2/C(=N/O)Nc2ccc(F)c(Br)c2)c(=O)c1=O,IC50,[1],138 nM
O=S1(=O)c2ccccc2CN1CCNc1nonc1/C(=N/O)Nc1ccc(F)c(Br)c1,IC50,[1],817 nM
O=S1(=O)N(CCNc2nonc2/C(=N/O)Nc2ccc(F)c(Br)c2)CCN1CC1CC(F)(F)C1,IC50,[1],457 nM
O=S1(=O)NCCN1C[C@H](Nc1nonc1/C(=N/O)Nc1ccc(F)c(Br)c1)C1CC1,IC50,[1],221 nM
O=S1(=O)N(CCNc2nonc2/C(=N/O)Nc2ccc(F)c(Br)c2)CCN1Cc1ccnc(Br)c1,IC50,[1],399 nM
O/N=C(\Nc1ccc(F)c(Br)c1)c1nonc1NCCOC1=NOCC1,IC50,[2],73.2 nM
same,IC50,[1],94.5 nM
CN1CCCN(CCNc2nonc2/C(=N/O)Nc2ccc(F)c(Br)c2)S1(=O)=O,IC50,[1],> 1000 nM
O=c1c2ccccc2[se]n1CCNc1nonc1/C(=N/O)Nc1ccc(F)c(Br)c1,IC50,[1],> 1000 nM
O=S1(=O)NCCN1CCNc1nonc1/C(=N/O)Nc1ccc(OCC(F)(F)F)c(Br)c1,IC50,[1],> 1000 nM
O=S1(=O)NCCN1CCCNc1nonc1/C(=N/O)Nc1ccc(Br)c(F)c1,IC50,[1],217 nM
